Statin myotox sup – suppressors of statin myotoxicity in C2C12 myotubes, primary screen, cell-based, single point, plate reader; rescue of ATP level, % at 7.49 µM; actives 0.78% (n = 330,000); C2C12 myotubes + simvastatin, ATP luminescence, 48 h; scaled: DMSO 0, geranylgeraniol control 100; AID 602340, 2012;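 active means mean ATP rescue above about 67%, or every replicate alone reaching that limit, limit read from the data, passing the limit was not always enough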;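 further: myotubes were challenged with 10 µM simvastatin during compound exposure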
Efflux pump inh – inhibitors of Candida efflux pumps in yeast, primary screen, S. cerevisiae, Nile Red, multiplex; actives 0.44% (n = 330,000); AID 485275, 2010; S. cerevisiae Candida pump triplex; inhibition, % at 10 µM;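 active means plate passing quality check with inhibition over a set limit, or well fluorescence over plate mean plus 4 SD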;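 further: Nile Red retained in pooled yeast measured as flow cytometry median fluorescence; higher means more Nile Red kept so more efflux inhibition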
Mot1-301 SUMO – yeast Mot1-301 growth rescue at high temperature, primary screen, SUMOylation pathway inhibitor project, S. cerevisiae, ATP luminescence, 38.5C; S. cerevisiae Mot1-301 growth rescue; percent above DMSO median, 100 means doubled; growth rescue, % at 18.8 µM; actives 1% (n = 320,000); AID 2716, 2010;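 active means every valid replicate shows activation above 250% relative to neutral control wells; inactive means the rest, any valid replicate at or below 250%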
Cneo AK release – Cryptococcus neoformans cell lysis inducers, primary screen, AK release luminescence, single concentration | C. neoformans lysis, adenylate kinase release luminescence, 4 h; normalised: neutral wells 0, clomiphene wells 100 | actives 0.2% (n = 360,000) | lysis activity, % at 15 µM;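 active means mean lysis activity across replicates of at least 80%, whatever share of replicates individually reach that level; inactive means mean lysis activity below 80%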
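Test system: log-phase Cryptococcus neoformans yeast cells. Input: 5 × 10^6 yeast cells/mL. Medium: fresh YPD growth medium. Doses: single dose. Incubation: static 4 h at 37 °C with compound, 1 h detection. Measured by: luminescent adenylate kinase detection reagent. Read-out: signal increase indicating cell lysis. Benchmarks: Clomiphene.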
Mot1 SUMO dose – growth restoration of Mot1-301 yeast on galactose, dose response, SUMO pathway inhibitor project, whole organism, S. cerevisiae, ATP luminescence, cherry-picked samples | growth activity, percent, % at 42 µM | S. cerevisiae Mot1-301 galactose growth, 24 h; -100 = growth of slx-deleted rescue strain | shares compounds with Mot1-301 SUMO | 2,300 tested, under 10 active;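 active means Signal drops as the depositor expects, and the fitted half-maximal dose is no more than ten times the top valid tested dose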;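 further: more negative values mean stronger growth rescue toward the control strain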
Cmpd fluor yeast – counter-screen for efflux pump inhibitors: compound fluorescence. shares compounds with Efflux pump inh. S. cerevisiae AD/pABC3, flow cytometry. fluorescence ratio to DMSO, % at 10 µM. actives 4% (n = 1,700). AID 588517;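 active means fluorescence ratio to DMSO above its plate's cutoff, the plate mean ratio plus 5 SD, cut at about 210% in these data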;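 further: unstained yeast with no Nile Red so the signal is compound autofluorescence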
Mdr1 pump inh – inhibitors of Candida albicans Mdr1 efflux, confirmation, flow cytometry, singleplex, Cherry Pick1 set. shares compounds with Efflux pump inh. S. cerevisiae AD/CaMDR1, Nile Red efflux. inhibition, % at 10 µM. actives 1% (n = 1,700); in the data active means inhibition above about 26%;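 further: higher means more Nile Red retained so more efflux inhibition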
CaCdr2 efflux inh – inhibitors of Candida albicans Cdr2 efflux pump, confirmation, S. cerevisiae AD/CaCDR2, flow cytometry, cherry pick 1, singleplex. AID 588520, 2011. Nile Red retention. shares compounds with Efflux pump inh. actives 4% (n = 1,700). Nile Red retention ratio vs DMSO, % at 10 µM; in the data active means Nile Red retention ratio vs DMSO above about 190%;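 further: higher ratio means more blocking of Cdr2 efflux of the dye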
CaCdr1 efflux inh – inhibitors of Candida albicans Cdr1 efflux pump, confirmation, S. cerevisiae AD/CaCDR1, flow cytometry, cherry pick 1, singleplex | shares compounds with Efflux pump inh | Nile Red efflux | inhibition, % at 10 µM | actives 1% (n = 1,700) | AID 588522, 2011;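 active means inhibition above the screen-wide mean plus twice its standard deviation, cut at about 32% in these data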
A number is an active result; n = inactive; x = no result shown; + = active, no number. In the library only some 1.8% were active in any assay of this set; here they are far more common.

SMILES | Statin myotox sup | Efflux pump inh | Mot1-301 SUMO | Cneo AK release | Cmpd fluor yeast | Mdr1 pump inh | CaCdr2 efflux inh | CaCdr1 efflux inh | others
COc1ccc2c(c1)OC[C@H]1[C@H]2N2C(=O)c3cc(OC)c(OC)cc3NC(=O)[C@@]2(C)[C@H]1c1ccccc1 | n | 48 | 485 | n | 539 | 79 | n | 34 | Mot1 SUMO dose=n
COc1ccc2nc(NC(=O)c3ccoc3C)sc2c1 | n | 7.5 | n | n | n | n | n | n
CCC1CCCCN1CCCNC(=O)CN1C(=O)COc2ccc(S(=O)(=O)N3CCOCC3)cc21 (centres undefined) | n | 43.1 | n | n | n | n | n | n
CCC(=O)NC(c1ccco1)c1cc(Cl)c2cccnc2c1O (centres undefined) | x | 3.0 | n | x | n | n | n | n
O=C(O)C1CCN(c2ccc(S(=O)(=O)N3CCC(C(=O)O)CC3)cc2[N+](=O)[O-])CC1 | n | n | n | n | x | x | x | x
Cc1cc(C)cc(-n2ncc3c2CCCC3NC(=O)c2cc(C)[nH]n2)c1 (centres undefined) | n | n | 641 | n | n | n | n | n | Mot1 SUMO dose=n
CCn1c(SCC(=O)N2CCOCC2)nc(O)cc1=O | n | n | n | n | x | x | x | x
O=C(CNCc1ccc(F)cc1)Nc1ccccc1[N+](=O)[O-] | x | n | n | x | x | x | x | x
N/C(=N\OC(=O)Cc1ccccc1)c1ccccc1Cl | x | n | n | x | n | n | n | n
O=C(c1ccccc1C(=O)N1CCN(c2ccccc2F)CC1)N1CCN(c2ccccc2F)CC1 | n | n | n | n | x | x | x | x
CC(C)Sc1cc(N2CCOCC2)nc(-c2ccc(Cl)cc2)n1 | x | n | n | n | n | n | n | n
COc1ccc(C(CCN2CCOCC2)c2c(OC)cc(OC)c3c(-c4ccccc4)cc(=O)oc23)cc1 (centres undefined) | n | 1.6 | x | n | n | n | n | n
CC(C)C(O)(C#CCN1CCCCC1)C(C)C | x | 14 | n | x | n | n | n | n
COC/C=C/C1=CC2=CC(=O)C(C)(OC(=O)c3cnc4ccccc4n3)C(=O)C2=CN1Cc1ccc(OC)cc1 (centres undefined) | x | 0.6 | n | n | n | n | n | n
O=C(N/N=C/c1coc2ccc(Cl)cc2c1=O)c1ccc(O)cc1 | n | n | n | n | x | x | x | x
Cc1ccc2c(c1)C(=O)N1[C@H]3c4cc(C)ccc4OC[C@@H]3[C@H](c3ccccc3)[C@]1(C)C(=O)N2 | n | n | n | n | x | x | x | x
COc1ccc(-c2sc3cc(OC)ccc3c2-c2ccc(OCCN3CCOCC3)cc2)cc1 | n | n | x | n | n | n | n | n
O=C(NC1CSCC1OC(=O)c1ccccc1)c1ccccc1 (centres undefined) | n | n | n | n | x | x | x | x
O=C(C1CCCCC1C(=O)N1CCCCC1)N1CCCCC1 (centres undefined) | n | x | x | n | x | x | x | x
CCOc1ccccc1-c1nc(C(N)=O)c2[nH]c(=O)n(-c3ccccc3)c2n1 | n | n | n | n | n | n | n | n
COc1ccc(-c2nc(NC(=O)CSc3nnc(C)s3)ns2)cc1 | n | 0.8 | n | n | n | n | n | n
COc1ccc(-n2c(N)c(C(=O)Nc3c(C)n(C)n(-c4ccccc4)c3=O)c3nc4ccccc4nc32)cc1 | x | 0.8 | n | n | n | n | n | n
O=C(COc1ccccc1Cl)c1ccc[nH]1 | x | 0.7 | 788 | x | n | n | n | n | Mot1 SUMO dose=n
COC(=O)c1c(-c2ccccc2)csc1NC(=O)c1c(-c2ccccc2)noc1C | x | n | n | n | x | x | x | x
CCCOc1cccc(C2C(C(=O)c3ccc(C)o3)=C(O)C(=O)N2c2nc(C)c(C(C)=O)s2)c1 (centres undefined) | n | n | n | n | x | x | x | x
SMILES | Statin myotox sup | Efflux pump inh | Mot1-301 SUMO | Cneo AK release | Cmpd fluor yeast | Mdr1 pump inh | CaCdr2 efflux inh | CaCdr1 efflux inh | others
CCOC(=O)c1c(/N=C/N(C)C)sc(/C=N/Nc2ccccc2)c1-c1ccc(Cl)cc1 | x | 0.6 | n | x | n | n | n | n
Fc1ccc(Cn2nnnc2CN2CCN(C3CCCCC3)CC2)cc1 | n | n | n | n | x | x | x | x
O=C1/C(=C/c2cccs2)SC(=S)N1NS(=O)(=O)c1ccccc1 | n | n | n | n | n | n | n | n
Cc1ccc(C2C(C(=O)c3cccs3)=C(O)C(=O)N2c2ccc(S(N)(=O)=O)cc2)cc1 (centres undefined) | x | n | 931.7 | x | x | x | x | x | Mot1 SUMO dose=n
O=C(CSc1nc2ccccc2c(=O)n1-c1ccc(F)cc1F)Nc1ccc(N2CCOCC2)cc1 | x | 18.9 | n | n | n | n | n | n
COc1ccc(-c2sc3cc4c(cc3c2-c2ccc(OCCN3CCCCC3)cc2)OCO4)cc1 | n | n | x | n | n | n | n | n
O=C(c1ccc(Cl)cc1)[C@@H]1[C@@H]2C(=O)N(c3ccc(Cl)cc3)C(=O)[C@@H]2C2c3ccccc3C=NN21 (some centres undefined) | x | 0.6 | n | x | n | n | n | n
C[C@@]12C(=O)Nc3ccc(F)cc3C(=O)N1[C@H]1c3cc(Cl)ccc3OC[C@@H]1[C@@H]2c1ccccc1 | n | n | 409 | n | n | n | n | n | Mot1 SUMO dose=n
CCOC(=O)c1ccccc1NC(=O)C1CC(=O)N(C2CCCCC2)C1 (centres undefined) | n | 6.2 | 385 | n | n | n | n | n | Mot1 SUMO dose=n
COc1ccccc1C(=O)N(NC(=O)Oc1ccccc1)C(C)(C)C | x | 5.8 | 549 | n | n | n | n | n | Mot1 SUMO dose=n
C=CCN1CN(CCc2ccccc2)CNC1=S | x | n | n | n | x | x | x | x
CCN1/C(=C/c2ccc3cc(C)ccc3[n+]2CC)Sc2ccc3sccc3c21 | n | 3.6 | n | x | + | n | n | n
CSc1ccccc1C(=O)Nc1ccc(C)c(C)c1 | x | 1.4 | n | x | n | n | n | n
O=C1CS/C(=N/N=C/c2ccccc2OS(=O)(=O)c2ccccc2)N1 | n | n | n | x | x | x | x | x
COc1ccc(N2C(=O)CSC23CCC(C(C)(C)C)CC3)cc1 (centres undefined) | x | n | n | x | x | x | x | x

Screening data as filed in PubChem.
